According to ChEMBL document CHEMBL5724801, “EUbOPEN Chemogenomics Library - Multiplex” (2024):
Several values for one entry are separate records, joined by “and”; a condition that tells them apart may be missing. Equal values may be shown once.

System: Fibroblast
Test: Multiplex assay against human fibroblast
Assay type: toxicity, cell-based
In short: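 Imaging took place on a CQ1 microscope at 37°C and 5% CO2 once compound had been added to live cells stained at seeding with Hoechst33342, BioTracker Green Microtubule Cytoskeleton Dye, MitoTracker Red and Annexin V Alexa Fluor 680. CellPathfinder machine-learning gating classed cells as Hoechst high-intensity objects or normal cells, classed normal cells as having healthy, pyknosed or fragmented nuclei, and classed pyknosed cells as mitotic or apoptotic. Tubulin, mitochondrial-mass and membrane-permeability phenotypes are per cents of the healthy-nucleus cells.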

[1] = 12 h, 1 µM, compound concentration 1 uM
[2] = 12 h, 10 µM, compound concentration 10 uM
[3] = 24 h, 1 µM, compound concentration 1 uM
[4] = 24 h, 10 µM, compound concentration 10 uM
[5] = 48 h, 1 µM, compound concentration 1 uM
[6] = 48 h, 10 µM, compound concentration 10 uM

SMILES: Cl.N=C(N)NC(=O)Cc1c(Cl)cccc1Cl [GUANFACINE HYDROCHLORIDE]
- Population Apoptotic (%) [1]: 44% and 28%
- Population Fragmented Nuclei (%) [1]: 20% and 23%
- Population Healthy Nuclei (%) [1]: 62% and 45%
- Population Hoechst High Intensity Objects (%) [1]: 2%
- Population Membrane Permeable-Phenotype (%) [1]: 0% and 3%
- Population Mitochondria Different-Phenotype (%) [1]: 4% and 7%
- Population Mitotic Cells (%) [1]: 55% and 71%
- Population Normal (%) [1]: 97%
- Population Pyknosed Nuclei (%) [1]: 16% and 31%
- Population Tubulin-Different-Phenotype (%) [1]: 32% and 46%
- Total Cell Count [1]: 167 and 149
- Population Apoptotic (%) [2]: 66% and 35%
- Population Fragmented Nuclei (%) [2]: 16% and 22%
- Population Healthy Nuclei (%) [2]: 68% and 47%
- Population Hoechst High Intensity Objects (%) [2]: 0% and 10%
- Population Membrane Permeable-Phenotype (%) [2]: 1% and 5%
- Population Mitochondria Different-Phenotype (%) [2]: 5%
- Population Mitotic Cells (%) [2]: 33% and 64%
- Population Normal (%) [2]: 99% and 89%
- Population Pyknosed Nuclei (%) [2]: 15% and 29%
- Population Tubulin-Different-Phenotype (%) [2]: 24% and 46%
- Total Cell Count [2]: 139 and 127
- Population Apoptotic (%) [3]: 58% and 45%
- Population Fragmented Nuclei (%) [3]: 22% and 23%
- Population Healthy Nuclei (%) [3]: 62% and 46%
- Population Hoechst High Intensity Objects (%) [3]: 1% and 6%
- Population Membrane Permeable-Phenotype (%) [3]: 0% and 12%
- Population Mitochondria Different-Phenotype (%) [3]: 5% and 8%
- Population Mitotic Cells (%) [3]: 41% and 54%
- Population Normal (%) [3]: 98% and 93%
- Population Pyknosed Nuclei (%) [3]: 14% and 30%
- Population Tubulin-Different-Phenotype (%) [3]: 26% and 50%
- Total Cell Count [3]: 169 and 130
- Population Apoptotic (%) [4]: 63% and 25%
- Population Fragmented Nuclei (%) [4]: 17% and 26%
- Population Healthy Nuclei (%) [4]: 68% and 55%
- Population Hoechst High Intensity Objects (%) [4]: 1% and 4%
- Population Membrane Permeable-Phenotype (%) [4]: 0% and 13%
- Population Mitochondria Different-Phenotype (%) [4]: 4% and 3%
- Population Mitotic Cells (%) [4]: 36% and 75%
- Population Normal (%) [4]: 98% and 95%
- Population Pyknosed Nuclei (%) [4]: 14% and 18%
- Total Cell Count [4]: 137 and 114
- Population Apoptotic (%) [5]: 61% and 50%
- Population Fragmented Nuclei (%) [5]: 25% and 33%
- Population Healthy Nuclei (%) [5]: 63% and 45%
- Population Hoechst High Intensity Objects (%) [5]: 1% and 3%
- Population Membrane Permeable-Phenotype (%) [5]: 0% and 4%
- Population Mitochondria Different-Phenotype (%) [5]: 6% and 11%
- Population Mitotic Cells (%) [5]: 38% and 50%
- Population Normal (%) [5]: 98% and 96%
- Population Pyknosed Nuclei (%) [5]: 11% and 21%
- Population Tubulin-Different-Phenotype (%) [5]: 32% and 57%
- Total Cell Count [5]: 162 and 145
- Population Apoptotic (%) [6]: 66% and 45%
- Population Fragmented Nuclei (%) [6]: 22% and 39%
- Population Healthy Nuclei (%) [6]: 67% and 41%
- Population Hoechst High Intensity Objects (%) [6]: 1% and 6%
- Population Membrane Permeable-Phenotype (%) [6]: 1% and 8%
- Population Mitochondria Different-Phenotype (%) [6]: 6% and 2%
- Population Mitotic Cells (%) [6]: 33% and 54%
- Population Normal (%) [6]: 98% and 93%
- Population Pyknosed Nuclei (%) [6]: 10% and 19%
- Population Tubulin-Different-Phenotype (%) [6]: 24% and 67%
- Total Cell Count [6]: 142 and 120

SMILES: CCCn1c(=O)c2[nH]c(C3CCCC3)nc2n(CCC)c1=O [1,3-DIPROPYL-8-CYCLOPENTYLXANTHINE [DPCPX]]
- Population Apoptotic (%) [1]: 38% and 30%
- Population Fragmented Nuclei (%) [1]: 10% and 25%
- Population Healthy Nuclei (%) [1]: 73% and 46%
- Population Hoechst High Intensity Objects (%) [1]: 3%
- Population Membrane Permeable-Phenotype (%) [1]: 0% and 1%
- Population Mitochondria Different-Phenotype (%) [1]: 1% and 10%
- Population Mitotic Cells (%) [1]: 61% and 69%
- Population Normal (%) [1]: 96%
- Population Pyknosed Nuclei (%) [1]: 15% and 28%
- Population Tubulin-Different-Phenotype (%) [1]: 29% and 50%
- Total Cell Count [1]: 175 and 156
- Population Apoptotic (%) [2]: 58% and 25%
- Population Fragmented Nuclei (%) [2]: 18% and 32%
- Population Healthy Nuclei (%) [2]: 65% and 47%
- Population Hoechst High Intensity Objects (%) [2]: 3% and 6%
- Population Membrane Permeable-Phenotype (%) [2]: 0% and 12%
- Population Mitochondria Different-Phenotype (%) [2]: 10% and 3%
- Population Mitotic Cells (%) [2]: 41% and 75%
- Population Normal (%) [2]: 96% and 93%
- Population Pyknosed Nuclei (%) [2]: 17% and 20%
- Population Tubulin-Different-Phenotype (%) [2]: 47% and 59%
- Total Cell Count [2]: 104 and 129
- Population Apoptotic (%) [3]: 50% and 75%
- Population Fragmented Nuclei (%) [3]: 13% and 30%
- Population Healthy Nuclei (%) [3]: 77% and 48%
- Population Hoechst High Intensity Objects (%) [3]: 2% and 3%
- Population Membrane Permeable-Phenotype (%) [3]: 0% and 4%
- Population Mitochondria Different-Phenotype (%) [3]: 2% and 12%
- Population Mitotic Cells (%) [3]: 50% and 24%
- Population Normal (%) [3]: 97% and 96%
- Population Pyknosed Nuclei (%) [3]: 9% and 21%
- Population Tubulin-Different-Phenotype (%) [3]: 30% and 54%
- Total Cell Count [3]: 177 and 159
- Population Fragmented Nuclei (%) [4]: 17% and 35%
- Population Healthy Nuclei (%) [4]: 61% and 40%
- Population Hoechst High Intensity Objects (%) [4]: 3% and 6%
- Population Membrane Permeable-Phenotype (%) [4]: 6% and 8%
- Population Mitochondria Different-Phenotype (%) [4]: 9% and 4%
- Population Mitotic Cells (%) [4]: 36% and 79%
- Population Normal (%) [4]: 96% and 93%
- Population Pyknosed Nuclei (%) [4]: 22% and 24%
- Population Tubulin-Different-Phenotype (%) [4]: 49% and 63%
- Total Cell Count [4]: 104 and 125
- Population Apoptotic (%) [5]: 72% and 47%
- Population Fragmented Nuclei (%) [5]: 16% and 39%
- Population Healthy Nuclei (%) [5]: 70% and 48%
- Population Hoechst High Intensity Objects (%) [5]: 2% and 7%
- Population Membrane Permeable-Phenotype (%) [5]: 0% and 5%
- Population Mitotic Cells (%) [5]: 27% and 52%
- Population Normal (%) [5]: 97% and 92%
- Population Pyknosed Nuclei (%) [5]: 12%
- Population Tubulin-Different-Phenotype (%) [5]: 35% and 55%
- Total Cell Count [5]: 182 and 170
- Population Apoptotic (%) [6]: 57% and 50%
- Population Fragmented Nuclei (%) [6]: 24% and 43%
- Population Healthy Nuclei (%) [6]: 55% and 45%
- Population Hoechst High Intensity Objects (%) [6]: 3% and 2%
- Population Mitochondria Different-Phenotype (%) [6]: 13% and 8%
- Population Mitotic Cells (%) [6]: 42% and 50%
- Population Normal (%) [6]: 96% and 97%
- Population Pyknosed Nuclei (%) [6]: 20% and 10%
- Population Tubulin-Different-Phenotype (%) [6]: 50% and 78%
- Total Cell Count [6]: 98 and 136
